The source made the active and inactive calls. The calls are words filed in the database; no cut-off is given here.
How the values were obtained:
[1] = target: T1, Pteridine reductase, putative (Trypanosoma brucei) (UniProt Q581W1); experiment: Inhibition of Trypanosoma brucei PTR1 at 50 uM using H2B as substrate in presence of NADPH by photometric analysis relative to control
T1 sequence (whole entry): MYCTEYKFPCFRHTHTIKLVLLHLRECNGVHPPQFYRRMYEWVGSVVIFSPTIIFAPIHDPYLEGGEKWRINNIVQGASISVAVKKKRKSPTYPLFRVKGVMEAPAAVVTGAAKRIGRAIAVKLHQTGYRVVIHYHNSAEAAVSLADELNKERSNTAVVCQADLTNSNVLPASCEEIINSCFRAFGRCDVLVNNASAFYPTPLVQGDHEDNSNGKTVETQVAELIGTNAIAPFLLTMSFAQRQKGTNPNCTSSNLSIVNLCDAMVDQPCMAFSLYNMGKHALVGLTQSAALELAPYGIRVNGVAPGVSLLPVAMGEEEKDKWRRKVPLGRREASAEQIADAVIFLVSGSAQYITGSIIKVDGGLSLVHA

[2] = target: CYP2C9 (Homo sapiens, UniProt P11712); experiment: Inhibition of human microsomal CYP2C9 expressed in baculovirus infected BTI-TN-5B1-4 cells at 10 uM incubated for 30 mins by luciferase assay relative to control; format: ADME
Procedure, shortened: (§1)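 CYP1A2, 2C9, 2C19, 2D6 and 3A4 in microsomes from baculovirus-infected insect cells, each with a P450-Glo luminogenic substrate. Inhibition read as loss of light; single-point at 10 μM, triplicate.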

[3] = tested on: Trypanosoma brucei; experiment: Potentiation of methotrexate-induced antitrypanosomal activity against Trypanosoma brucei Lister 427 bloodstream form at 10 uM after 72 hrs by resazurin dye-based assay; format: functional
[4] = Cytotoxicity against human U2OS cells assessed as viable cells at 50 uM after 72 hrs by MTT assay relative to control; format: cell-based; settings: read-out: Activity
[5] = target: CYP2D6 (Homo sapiens, UniProt P10635); experiment: Inhibition of human microsomal CYP2D6 expressed in baculovirus infected BTI-TN-5B1-4 cells at 10 uM incubated for 30 mins by luciferase assay relative to control; format: ADME; procedure, shortened: as §1
[6] = tested on: Trypanosoma brucei; experiment: Potentiation of methotrexate-induced antitrypanosomal activity against Trypanosoma brucei Lister 427 bloodstream form at 10 uM after 72 hrs by resazurin dye-based assay relative to control; format: functional
[7] = Cytotoxicity against human A549 cells assessed as growth inhibition at 10 uM after 48 hrs by CellTiter-Glo assay relative to control; values are per cent of control; settings: A549 cells
[8] = target: T2, CYP1A2 (Homo sapiens, UniProt P05177); experiment: Inhibition of human microsomal CYP1A2 expressed in baculovirus infected BTI-TN-5B1-4 cells at 10 uM incubated for 30 mins by luciferase assay relative to control; format: ADME; procedure, shortened: as §1
T2 sequence (P05177 whole entry): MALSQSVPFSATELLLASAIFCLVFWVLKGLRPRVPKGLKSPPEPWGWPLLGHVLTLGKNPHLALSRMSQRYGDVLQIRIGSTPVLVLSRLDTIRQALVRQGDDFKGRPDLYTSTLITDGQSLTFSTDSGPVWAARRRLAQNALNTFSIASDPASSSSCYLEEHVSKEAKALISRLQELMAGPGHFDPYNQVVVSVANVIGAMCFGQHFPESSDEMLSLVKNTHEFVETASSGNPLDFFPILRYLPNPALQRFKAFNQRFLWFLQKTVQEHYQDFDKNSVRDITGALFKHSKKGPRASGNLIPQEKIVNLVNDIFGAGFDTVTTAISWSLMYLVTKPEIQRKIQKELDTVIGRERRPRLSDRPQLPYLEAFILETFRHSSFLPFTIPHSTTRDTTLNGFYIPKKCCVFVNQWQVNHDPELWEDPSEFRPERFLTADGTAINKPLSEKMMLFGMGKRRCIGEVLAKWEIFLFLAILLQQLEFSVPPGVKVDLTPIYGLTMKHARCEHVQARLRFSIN

[9] = Selectivity index, ratio of CC50 for human U2OS cells to EC50 for Trypanosoma cruzi amastigote form; format: toxicity; settings: read-out: Ratio CC50/EC50
Procedure, shortened: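 Selectivity index = CC50 in the human host or cytotoxicity cell line divided by parasite EC50.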

[10] = target: CYP3A4 (Homo sapiens, UniProt P08684); experiment: Inhibition of human microsomal CYP3A4 expressed in baculovirus infected BTI-TN-5B1-4 cells at 10 uM incubated for 30 mins by luciferase assay relative to control; format: ADME; procedure, shortened: as §1
[11] = target: Aurora kinase B (Homo sapiens, UniProt Q96GD4); experiment: Inhibition of recombinant full-length human aurora B kinase expressed in baculovirus system at 10 uM using MBP as substrate incubated for 45 mins by ADP-glo kinase assay; settings: probe MBP
Procedure, shortened: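 Aurora B activity measured as ADP formation via coupled luciferase ADP-Glo luminescence; single-point at 10 μM, triplicate.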

[12] = target: hERG (KCNH2) (Homo sapiens, UniProt Q12809); experiment: Inhibition of human ERG at 10 uM incubated for 2 hrs by fluorescence polarisation assay relative to control
[13] = target: CYP2C19 (Homo sapiens, UniProt P33261); experiment: Inhibition of human microsomal CYP2C19 expressed in baculovirus infected BTI-TN-5B1-4 cells at 10 uM incubated for 30 mins by luciferase assay relative to control; format: ADME; procedure, shortened: as §1
[14] = Cytotoxicity against human THP1 cells assessed as viable cells at 100 uM after 72 hrs by MTT assay relative to control; format: cell-based, THP-1; settings: read-out: Activity
Procedure, shortened: (§2)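 THP-1-derived macrophages exposed to compounds for 72 h, tested at 100 μM or in dose-response; viability read by MTT colorimetric assay.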

[15] = tested on: Trypanosoma cruzi; experiment: Antitrypanosomal activity against Trypanosoma cruzi amastigote form infected in human U2OS cells assessed as parasite growth inhibition after 72 hrs; format: functional, organism-based
Procedure, shortened: (§3)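 U2OS monolayers grown for 24 h, then infected with tissue-derived trypomastigotes of T. cruzi Y strain. Compounds were added 24 h after infection at 50 μM (single-point) or in dose-response, with 72 h exposure. Plates were fixed, stained and analysed by high-content imaging; activity was normalized to infected and non-infected controls. Means of at least two experiments; benznidazole as reference.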

[16] = tested on: Trypanosoma cruzi; experiment: Antitrypanosomal activity against Trypanosoma cruzi amastigote form infected in human U2OS cells assessed as parasite growth inhibition at 50 uM after 72 hrs relative to control; format: functional; settings: read-out: GI; procedure, shortened: as §3
[17] = Cytotoxicity against human U2OS cells assessed as decrease in viable cells after 72 hrs by cell number count in anti-T. cruzi high content imaging assay; settings: U2OS cells
[18] = tested on: Trypanosoma brucei; experiment: Antitrypanosomal activity against Trypanosoma brucei Lister 427 bloodstream form assessed as parasite growth inhibition at 50 uM after 72 hrs by SYBR Green assay relative to control; format: functional; settings: for inhibition of growth at 50 µM: Lister 427, 72 h, read-out: GI
[19] = Cytotoxicity against human 786-O cells assessed as inhibition of mitochondrial viability at 10 uM after 6 hrs by CMXRos staining based assay relative to control; format: cell-based, 786-0; settings: read-out: INH
Procedure, shortened: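 Mitochondrial toxicity monitored by MitoTracker Red CMXRos uptake and high-content imaging; compound at 10 μM, triplicate.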

[20] = tested on: Leishmania infantum; experiment: Antileishmanial activity against Leishmania infantum amastigote form assessed as parasite growth inhibition at 50 uM after 72 hrs by steady-Glo reagent based assay relative to control; format: functional; settings: for inhibition of growth at 50 µM: read-out: GI
Procedure, shortened: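 Intramacrophage L. infantum amastigotes in THP-1-derived macrophages, tested at 50 μM or in dose-response. Plates held 72 h at 37 °C, 5% CO2. Medium was replaced by PBS, macrophages lysed, and parasites read by Steady-Glo luminescence. High-content imaging gave host cell number, infection ratio (infected/total cells) and parasites per infected cell. Values are means of at least two independent experiments.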

[21] = tested on: Trypanosoma brucei; experiment: Antitrypanosomal activity against Trypanosoma brucei Lister 427 bloodstream form at 10 uM after 72 hrs by resazurin dye-based assay relative to control; format: functional
[22] = target: T3, Pteridine reductase 1 (Leishmania major) (UniProt Q01782); experiment: Inhibition of Leishmania major PTR1 at 50 uM using H2B as substrate in presence of NADPH by photometric analysis relative to control
T3 sequence (whole entry): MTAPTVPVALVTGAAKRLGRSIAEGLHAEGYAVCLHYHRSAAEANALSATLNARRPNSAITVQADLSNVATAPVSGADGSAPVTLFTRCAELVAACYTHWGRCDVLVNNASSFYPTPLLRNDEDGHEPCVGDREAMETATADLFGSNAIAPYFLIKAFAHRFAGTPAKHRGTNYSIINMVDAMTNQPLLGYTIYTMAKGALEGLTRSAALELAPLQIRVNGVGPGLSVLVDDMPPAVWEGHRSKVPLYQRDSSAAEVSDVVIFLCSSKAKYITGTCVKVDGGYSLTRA

[23] = Cytotoxicity against human WI38 cells assessed as growth inhibition at 10 uM after 48 hrs by CellTiter-Glo assay relative to control; values are per cent of control; settings: WI38 cells
[24] = Cytotoxicity against human THP1 cells assessed as decrease in viable cells after 72 hrs by MTT assay; format: cell-based, THP-1; settings: THP1 cells; procedure, shortened: as §2
[25] = tested on: Trypanosoma brucei; experiment: Antitrypanosomal activity against Trypanosoma brucei Lister 427 bloodstream form after 72 hrs by SYBR Green assay; format: functional, organism-based; settings: Lister 427, 72 h

Chain of CYP2C9 (P11712 whole entry): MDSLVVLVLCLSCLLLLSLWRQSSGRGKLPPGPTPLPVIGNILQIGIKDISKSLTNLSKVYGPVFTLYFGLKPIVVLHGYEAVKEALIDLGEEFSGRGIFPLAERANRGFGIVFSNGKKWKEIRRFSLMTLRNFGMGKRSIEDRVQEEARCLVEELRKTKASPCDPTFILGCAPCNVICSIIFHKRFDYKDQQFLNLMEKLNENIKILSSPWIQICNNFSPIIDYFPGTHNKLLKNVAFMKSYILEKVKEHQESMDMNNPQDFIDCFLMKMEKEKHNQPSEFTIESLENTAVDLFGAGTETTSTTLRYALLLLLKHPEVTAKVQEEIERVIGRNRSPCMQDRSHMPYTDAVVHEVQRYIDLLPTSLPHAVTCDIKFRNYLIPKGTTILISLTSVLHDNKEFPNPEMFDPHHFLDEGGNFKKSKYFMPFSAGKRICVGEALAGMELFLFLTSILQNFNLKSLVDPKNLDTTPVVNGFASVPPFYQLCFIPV
Chain of hERG (KCNH2) (Q12809 whole entry): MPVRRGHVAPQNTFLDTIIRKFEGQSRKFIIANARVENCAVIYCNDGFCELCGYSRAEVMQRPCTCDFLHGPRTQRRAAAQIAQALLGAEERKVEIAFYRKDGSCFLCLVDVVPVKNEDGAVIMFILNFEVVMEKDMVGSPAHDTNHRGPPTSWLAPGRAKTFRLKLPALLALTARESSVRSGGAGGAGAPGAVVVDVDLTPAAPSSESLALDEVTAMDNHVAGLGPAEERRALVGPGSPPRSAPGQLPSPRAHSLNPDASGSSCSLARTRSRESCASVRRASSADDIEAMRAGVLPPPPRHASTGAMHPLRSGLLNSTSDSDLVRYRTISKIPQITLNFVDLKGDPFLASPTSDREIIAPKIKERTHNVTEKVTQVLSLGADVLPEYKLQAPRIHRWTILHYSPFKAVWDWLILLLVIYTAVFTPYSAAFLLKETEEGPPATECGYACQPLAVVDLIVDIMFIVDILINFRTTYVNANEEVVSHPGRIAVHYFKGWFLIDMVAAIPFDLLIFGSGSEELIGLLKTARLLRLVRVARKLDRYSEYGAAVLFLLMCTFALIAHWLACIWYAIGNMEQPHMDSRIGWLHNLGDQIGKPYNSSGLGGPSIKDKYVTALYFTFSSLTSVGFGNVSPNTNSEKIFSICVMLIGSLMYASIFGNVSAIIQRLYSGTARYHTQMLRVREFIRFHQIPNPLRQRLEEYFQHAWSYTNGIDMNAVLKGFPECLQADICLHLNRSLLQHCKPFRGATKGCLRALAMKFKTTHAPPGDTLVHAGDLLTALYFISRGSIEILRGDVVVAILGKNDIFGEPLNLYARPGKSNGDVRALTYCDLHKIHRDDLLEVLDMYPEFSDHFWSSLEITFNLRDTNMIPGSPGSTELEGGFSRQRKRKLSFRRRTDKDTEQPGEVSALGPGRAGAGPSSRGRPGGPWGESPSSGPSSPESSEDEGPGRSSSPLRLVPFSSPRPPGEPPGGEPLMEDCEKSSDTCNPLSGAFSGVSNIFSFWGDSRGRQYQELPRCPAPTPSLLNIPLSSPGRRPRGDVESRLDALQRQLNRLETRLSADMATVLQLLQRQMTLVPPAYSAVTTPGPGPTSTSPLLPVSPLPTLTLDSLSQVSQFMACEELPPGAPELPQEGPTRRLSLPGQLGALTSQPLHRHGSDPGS
Chain of CYP2D6 (P10635 whole entry): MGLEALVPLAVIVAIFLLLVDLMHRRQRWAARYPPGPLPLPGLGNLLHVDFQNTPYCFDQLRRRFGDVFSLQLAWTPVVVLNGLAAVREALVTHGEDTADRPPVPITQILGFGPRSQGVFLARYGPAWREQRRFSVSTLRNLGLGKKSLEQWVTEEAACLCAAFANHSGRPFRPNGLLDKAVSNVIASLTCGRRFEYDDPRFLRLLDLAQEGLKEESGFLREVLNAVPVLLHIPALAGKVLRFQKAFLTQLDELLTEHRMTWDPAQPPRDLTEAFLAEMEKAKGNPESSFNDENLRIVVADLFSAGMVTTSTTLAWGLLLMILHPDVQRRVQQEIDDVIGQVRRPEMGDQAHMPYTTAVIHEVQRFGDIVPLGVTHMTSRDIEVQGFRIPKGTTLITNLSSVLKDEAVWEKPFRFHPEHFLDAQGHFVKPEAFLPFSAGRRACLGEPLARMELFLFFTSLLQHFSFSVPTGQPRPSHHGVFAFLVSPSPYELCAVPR
Chain of CYP2C19 (P33261 whole entry): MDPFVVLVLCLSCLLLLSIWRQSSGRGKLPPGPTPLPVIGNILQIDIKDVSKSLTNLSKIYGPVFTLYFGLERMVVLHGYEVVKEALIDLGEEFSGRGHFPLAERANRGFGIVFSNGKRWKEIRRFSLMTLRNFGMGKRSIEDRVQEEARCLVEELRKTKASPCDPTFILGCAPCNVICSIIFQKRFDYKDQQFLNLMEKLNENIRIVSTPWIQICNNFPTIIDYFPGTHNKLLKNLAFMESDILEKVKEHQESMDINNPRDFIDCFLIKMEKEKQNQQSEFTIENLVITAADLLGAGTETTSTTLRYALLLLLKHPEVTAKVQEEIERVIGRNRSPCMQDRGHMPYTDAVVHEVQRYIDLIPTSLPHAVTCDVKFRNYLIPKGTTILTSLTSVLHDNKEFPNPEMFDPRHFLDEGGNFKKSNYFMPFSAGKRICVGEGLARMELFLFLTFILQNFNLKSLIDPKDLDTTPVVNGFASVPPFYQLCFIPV
Chain of CYP3A4 (P08684 whole entry): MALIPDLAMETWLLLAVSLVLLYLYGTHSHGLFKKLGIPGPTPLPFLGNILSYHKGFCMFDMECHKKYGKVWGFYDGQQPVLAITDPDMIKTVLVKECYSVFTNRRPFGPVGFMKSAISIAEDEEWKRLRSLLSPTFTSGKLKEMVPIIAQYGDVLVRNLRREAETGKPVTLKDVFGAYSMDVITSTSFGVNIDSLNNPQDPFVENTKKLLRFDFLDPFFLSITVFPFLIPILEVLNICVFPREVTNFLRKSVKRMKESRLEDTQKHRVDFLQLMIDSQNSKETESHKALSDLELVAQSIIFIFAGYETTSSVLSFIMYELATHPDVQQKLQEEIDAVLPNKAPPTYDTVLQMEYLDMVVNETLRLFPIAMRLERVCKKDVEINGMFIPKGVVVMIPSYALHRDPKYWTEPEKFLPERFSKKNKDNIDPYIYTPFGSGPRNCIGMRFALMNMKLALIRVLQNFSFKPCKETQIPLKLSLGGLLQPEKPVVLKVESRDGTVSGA
Chain of Aurora kinase B (Q96GD4 whole entry): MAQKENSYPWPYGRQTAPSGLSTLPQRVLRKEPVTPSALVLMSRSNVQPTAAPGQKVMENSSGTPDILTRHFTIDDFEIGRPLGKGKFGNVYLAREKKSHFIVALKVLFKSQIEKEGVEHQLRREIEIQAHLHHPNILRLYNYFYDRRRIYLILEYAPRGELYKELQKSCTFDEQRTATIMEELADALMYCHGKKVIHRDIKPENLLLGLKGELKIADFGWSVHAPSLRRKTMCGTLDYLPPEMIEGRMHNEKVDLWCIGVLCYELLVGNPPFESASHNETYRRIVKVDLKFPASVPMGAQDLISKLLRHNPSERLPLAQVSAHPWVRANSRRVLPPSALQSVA

Compound	inhibition [1]	inhibition at 0.5 h, 10 µM [2]	PF [3]	viability at 72 h, 50 µM [4]	inhibition at 0.5 h, 10 µM [5]	Activity [6]	cell growth (% of control) at 48 h, 10 µM [7]	inhibition at 0.5 h, 10 µM [8]	selectivity ratio [9]	inhibition at 0.5 h, 10 µM [10]	inhibition at 0.75 h, 10 µM [11]	inhibition at 2 h, 10 µM [12]	inhibition at 0.5 h, 10 µM [13]	viability at 72 h, 100 µM [14]	EC50 [15]	inhibition of growth at 50 µM [16]	CC50 at 72 h [17]	cytotoxicity at 6 h, 10 µM [19]	Activity [21]	inhibition [22]	further results
NC(=S)N/N=C/c1ccco1	3.99%	-12.2%	0.87	112%	-43.1%	24%	124%	-0.31%	> 1	-12.2%	-8.76%	-7.97%	-43.2%	92.9%	1.87 µM	93.6%	> 44 µM	-4.4%	3.33%	14.8%	growth inhibition (GI) [18]: inactive; inhibition of growth at 50 µM [20]: 26.9%; cell growth (% of control) at 48 h, 10 µM [23]: 106%
N/C(S)=N/N=C/c1cccc(Br)c1	14.9%	-7.51%	2.44	57.3%	-14.4%	61.17%	130%	66.6%	> 1	-19.8%	-16.2%	10.7%	-35.9%	79.3%	2.29 µM	90.8%	> 44 µM	0.71%	0.83%	18.4%	inhibition of growth at 50 µM [18]: 44.1%; growth inhibition (GI) [20]: inactive; cell growth (% of control) at 48 h, 10 µM [23]: 120%
N=C(N)c1ccc(OCCCCCOc2ccc(C(=N)N)cc2)cc1 [PENTAMIDINE]	–	–	–	–	–	–	–	–	–	–	–	–	–	–	–	–	–	–	–	–	CC50 at 72 h [24]: 10 µM
NC(=S)N/N=C/C=C/c1ccccc1	8.92%	9.11%	2.37	76.1%	3.17%	84.5%	129%	18.3%	> 1	-13.1%	-5.47%	7.23%	-36.7%	44.1%	1.59 µM	94.6%	> 44 µM	-2.97%	11.33%	9.09%	EC50 [25]: 16.9 µM; inhibition of growth at 50 µM [18]: 91.7%; inhibition of growth at 50 µM [20]: 45.9%; cell growth (% of control) at 48 h, 10 µM [23]: 82.8%
